ChEMBL document CHEMBL4138243, “Synthesis, biological evaluation, and metabolic stability of phenazine derivatives as antibacterial agents” (Eur J Med Chem, 2018)
≈ marks a conversion by molar mass, not a printed value. Calls of active or inactive are those of the source. No cut-off for these calls is given here.

Key:
Escherichia coli [1] = test: Antibacterial activity against Escherichia coli K-12 after 24 hrs by broth microdilution method; assay type: functional; settings: K-12, 24 h
Method in brief: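 Broth microdilution per ASM Clinical Microbiology Procedures Handbook (3rd ed.); 1 mg/mL DMSO stock serially 2-fold diluted in Mueller Hinton broth with 5% DMSO; inoculum from direct colony suspension at 0.5 McFarland; static incubation 37 °C, 24 h. MIC = lowest concentration without visible growth (eye and OD600). Vancomycin and gentamicin positive controls, medium negative control; triplicate.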

Staphylococcus aureus [2] = test: Antibacterial activity against methicillin-resistant Staphylococcus aureus USA300 JE2 after 24 hrs by broth microdilution method; assay type: functional; settings: USA300 JE2, 24 h
Method in brief: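 Broth microdilution. Test material taken from a 1 mg/mL DMSO stock and serially diluted 2-fold in Mueller Hinton broth containing 5% DMSO. Wells inoculated with a direct colony suspension at 0.5 McFarland, then incubated statically at 37 °C for 24 h. MIC is the lowest concentration with no growth, read by eye and by OD600. Vancomycin and gentamicin as positive controls. Run in triplicate.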

Staphylococcus aureus [3] = test: Antibacterial activity against methicillin-resistant Staphylococcus aureus USA300 JE2 at 10 ug after 24 hrs by Kirby Bauer method; assay type: functional; settings: USA300 JE2, 24 h, read-out: DIZ
Method in brief: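 Disc diffusion reference, streptomycin 10 µg. 0.5 McFarland inoculum spread on Mueller Hinton agar with 6 mm discs. Incubated at 37 °C and inhibition zone diameter measured after 24 h.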

[4] = Toxicity in Galleria mellonella larvae assessed as survival at 3 ug/ml after 96 hrs relative to control; assay type: organism-based; settings: in vivo
[5] = Stability in tris buffer at pH 7.4 at 1 uM after 2 hrs by LC-MS/MS method; assay type: physicochemical; settings: pH 7.4, 2 h
Method in brief: (§1)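 Stability tested in simulated gastric fluid (pH 1.2), simulated intestinal fluid (pH 6.8) and 50 mM tris buffer (pH 7.4) using literature protocols.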

Staphylococcus aureus [6] = test: Induction of biofilm dispersion of methicillin-resistant Staphylococcus aureus USA300 JE2 at 1 to 32 ug/ml after 24 hrs by crystal violet staining-based assay relative to control; assay type: functional, organism-based
Method in brief: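 Preformed-biofilm dispersion. Gelatin-coated wells seeded with 1 × 10^6 CFU/mL in TSB with 0.5% glucose and grown 24 h at 37 °C. Medium replaced with 2-fold dilutions in fresh TSB with 0.5% glucose, then a further 24 h at 37 °C. Biofilm fixed with methanol, stained with 0.1% crystal violet, dissolved in methanol:acetic acid:water 4:1:5 and read at OD540.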

Staphylococcus aureus [7] = test: Antibacterial activity against methicillin-resistant Staphylococcus aureus USA300 JE2 at 10 times MIC after 6 days by Kirby Bauer method; assay type: functional, organism-based
Method in brief: (§2)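 Mutant-resistance disc assay. Culture grown in Mueller Hinton broth for 4 h, diluted to 1.5 × 10^8 CFU/mL (0.5 McFarland) and spread on Mueller Hinton agar. 6 mm paper discs loaded with compound in DMSO at 10 × MIC. Plates at 37 °C. Inhibition zone diameter read at 24 h. Plates then kept 6 days and checked for colonies growing inside the zone.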

Staphylococcus aureus [8] = test: Induction of membrane damage of methicillin-resistant Staphylococcus aureus USA300 JE2 at MIC after 18 hrs by propidium iodide staining-based flow cytometric method; assay type: functional, organism-based
Method in brief: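 Flow cytometry membrane-permeability assay. […] Propidium iodide stock at 1 mg/mL added, held 15–20 min in the dark, then cells washed three times and resuspended in PBS. Controls: PI-stained untreated cells and cells treated with 70% ethanol.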

Escherichia coli [9] = test: Induction of membrane damage of Escherichia coli K-12 at 2 times MIC after 18 hrs by transmission electron microscopic method; assay type: functional, organism-based
[10] = Stability in simulated intestinal fluid at pH 6.8 at 1 uM after 2 hrs by LC-MS/MS method; assay type: ADME; settings: simulated gi fluid, pH 6.8, 2 h; method in brief: as §1
[11] = Stability in simulated gastric fluid at pH1.2 at 1 uM after 2 hrs by LC-MS/MS method; assay type: ADME; settings: simulated gi fluid, pH 1.2, 2 h; method in brief: as §1
[12] = Metabolic stability in human liver S9 fraction at 1 uM after 5 to 60 mins by LC-MS/MS method; assay type: ADME, subcellular; settings: s9, 1 µM
Method in brief: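 Compounds incubated with human liver S9 fraction, covering phase I and phase II enzymes; depletion followed over incubation time as percent remaining. Mean ± S.D., n = 3.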

Staphylococcus aureus [13] = test: Induction of membrane damage of methicillin-resistant Staphylococcus aureus USA300 JE2 at 2 times MIC after 18 hrs by transmission electron microscopic method; assay type: functional, organism-based
Method in brief: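 TEM. […] Cells washed three times in PBS, then fixed in 2% glutaraldehyde with 2% paraformaldehyde in 0.1 M phosphate buffer.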

Staphylococcus aureus [14] = test: Inhibition of biofilm formation of methicillin-resistant Staphylococcus aureus USA300 JE2 at 8 times MIC after 24 hrs by crystal violet staining-based assay relative to control; assay type: functional
Method in brief: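 Biofilm formation inhibition. Gelatin-coated wells received 2-fold dilutions in TSB with 0.5% glucose plus cells at 2 × 10^6 CFU/mL from fresh culture. Incubated at 37 °C for 24 h. Wells gently rinsed, stained with 0.1% crystal violet for 10 min, destained in methanol:acetic acid:water 4:1:5 and read at OD540.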

Staphylococcus aureus [15] = test: Antibacterial activity against methicillin-resistant Staphylococcus aureus USA300 JE2 at 10 times MIC after 24 hrs by Kirby Bauer method; assay type: functional; method in brief: as §2

Work on `COC(=O)c1cccc2nc3cc(OC)ccc3nc12` yielded an MIC (Escherichia coli [1]) of 64 µg/mL (≈ 239 µM) and an MIC (Staphylococcus aureus [2]) of 128 µg/mL (≈ 477 µM).
For `CN[C@@H]1[C@H](O[C@H]2[C@H](O[C@H]3[C@H](O)[C@@H](O)[C@H](N=C(N)N)[C@@H](O)[C@@H]3N=C(N)N)O[C@@H](C)[C@]2(O)C=O)O[C@@H](CO)[C@H](O)[C@H]1O` [STREPTOMYCIN], the zone of inhibition at 10 µg/disc (Staphylococcus aureus [3]) was 18 mm.
Work on `N#CNC(=O)c1cccc2nc3cccc(F)c3nc12` yielded an MIC (Escherichia coli [1]) of 128 µg/mL (≈ 481 µM) and an MIC (Staphylococcus aureus [2]) of 128 µg/mL (≈ 481 µM).
`CS(=O)(=O)NC(=O)c1cccc2nc3ccccc3nc12` showed an MIC (Escherichia coli [1]) of 128 µg/mL (≈ 425 µM) and an MIC (Staphylococcus aureus [2]) of 128 µg/mL (≈ 425 µM).
`COC(=O)c1cccc2nc3c(Cl)ccc(Cl)c3nc12` showed an MIC (Escherichia coli [1]) of 64 µg/mL (≈ 208 µM) and an MIC (Staphylococcus aureus [2]) of 128 µg/mL (≈ 417 µM).
`COc1ccc(Br)c2nc3c(C(=O)O)cccc3nc12` gave an MIC (Escherichia coli [1]) of 64 µg/mL (≈ 192 µM) and an MIC (Staphylococcus aureus [2]) of 128 µg/mL (≈ 384 µM).
In the case of `COc1ccc(Br)c2nc3c(C(=O)NC#N)cccc3nc12`, the MIC (Escherichia coli [1]) is reported as 32 µg/mL (≈ 89.6 µM) and the MIC (Staphylococcus aureus [2]) is reported as 256 µg/mL (≈ 717 µM).
For `CS(=O)(=O)NC(=O)c1cccc2nc3cccc(Cl)c3nc12`, the survival at 96 h [4] was 70%, the Stability [5] was “Stable” and the Activity (Staphylococcus aureus [6]) was “inactive”. For the same molecule, the Activity (Staphylococcus aureus [7]) was “Active”, the Activity (Staphylococcus aureus [8]) was “inactive” and the MIC (Escherichia coli [1]) was 128 µg/mL (≈ 381 µM). The Activity (Escherichia coli [9]) was “inactive”, the Stability [10] was “Stable” and the Stability [11] was “Stable”. The Stability [12] was “Stable”, the Activity (Staphylococcus aureus [13]) was “inactive” and the MIC (Staphylococcus aureus [2]) was 2 µg/mL (≈ 5.96 µM). For the same molecule, the “inhibition (INH)” value (Staphylococcus aureus [14]) was 90% and the “diameter of the inhibition zone (DIZ)” value (Staphylococcus aureus [15]) was 16 mm.
`O=C(Nc1nnn[nH]1)c1cccc2nc3cccc(Cl)c3nc12` showed an MIC (Escherichia coli [1]) of 128 µg/mL (≈ 393 µM) and an MIC (Staphylococcus aureus [2]) of 32 µg/mL (≈ 98.2 µM).
In the case of `COc1ccc(OC)c2nc3c(C(=O)O)cccc3nc12`, the MIC (Escherichia coli [1]) is reported as 64 µg/mL (≈ 225 µM) and the MIC (Staphylococcus aureus [2]) is reported as 64 µg/mL (≈ 225 µM).
`COc1cc(Br)cc2nc3cccc(C(=O)O)c3nc12` showed an MIC (Escherichia coli [1]) of 128 µg/mL (≈ 384 µM) and an MIC (Staphylococcus aureus [2]) of 128 µg/mL (≈ 384 µM).
In the case of `CC(C)(C)[Si](C)(C)ON`, the Activity (Staphylococcus aureus [7]) is reported as “Active” and the “diameter of the inhibition zone (DIZ)” value (Staphylococcus aureus [15]) is reported as 11 mm.
With `COC(=O)c1cccc2nc3cc(OC)cc(Br)c3nc12` the MIC (Escherichia coli [1]) was 128 µg/mL (≈ 369 µM) and the MIC (Staphylococcus aureus [2]) was 128 µg/mL (≈ 369 µM).
`COc1cc(Br)c2nc3c(C(=O)O)cccc3nc2c1` showed an MIC (Escherichia coli [1]) of 256 µg/mL (≈ 768 µM) and an MIC (Staphylococcus aureus [2]) of 64 µg/mL (≈ 192 µM).
Molecule `COc1ccc(Br)c2nc3c(C(=O)NS(C)(=O)=O)cccc3nc12` has an MIC (Escherichia coli [1]) of 64 µg/mL (≈ 156 µM) and an MIC (Staphylococcus aureus [2]) of 128 µg/mL (≈ 312 µM).
